pEC50, pIC50: −log10 of the molar value.
Legend:
HL-60 = experiment: Cytotoxicity against human HL60 cells after 48 hrs by MTT assay; type: functional, cell-based; conditions: HL-60, 48 h
[1] = Cytotoxicity against human C8166 cells by MTT assay; type: cell-based
Procedure, shortened: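 C8166 cells assessed for cytotoxicity by MTT; CC50 derived. AZT positive control.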

[2] = system: Human immunodeficiency virus 1; experiment: Antiviral activity against HIV1 assessed as inhibition of cytopathic effect by microtiter syncytium formation infectivity assay; type: functional, organism-based
Procedure, shortened: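 HIV-1 cytopathic-effect inhibition read as syncytium formation in microtiter format; EC50 derived. AZT positive control.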

SMMC-7721 = experiment: Cytotoxicity against human SMMC7721 cells after 48 hrs by MTT assay; type: functional, cell-based; conditions: SMMC-7721, 48 h
MCF7 = experiment: Cytotoxicity against human MCF7 cells after 48 hrs by MTT assay; type: functional, cell-based; conditions: MCF7, 48 h
A549 = experiment: Cytotoxicity against human A549 cells after 48 hrs by MTT assay; type: functional, cell-based; conditions: A549, 48 h
[3] = Therapeutic index, ratio of CC50 for human C8166 cells to EC50 for HIV1; type: cell-based; conditions: read-out: Ratio CC50/EC50
Procedure, shortened: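 Therapeutic index computed as CC50 (MTT cytotoxicity in C8166 cells) divided by EC50 (inhibition of HIV-1 cytopathic effect, syncytium formation in microtiter assay).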

SW480 = experiment: Cytotoxicity against human SW480 cells after 48 hrs by MTT assay; type: functional, cell-based; conditions: SW480, 48 h

Row | SMILES | pIC50 (HL-60) | CC50 [1] | pEC50 [2] | pIC50 (SMMC-7721) | pIC50 (MCF7) | pIC50 (A549) | selectivity ratio [3] | pIC50 (SW480)
1 | C=C1[C@@H]([C@H](C)CC/C=C(/C)C(=O)O)CC[C@@]2(C)[C@@H]3CC[C@@H](C(C)(C)C(=O)O)[C@](C)(CC(=O)O)C3=C[C@@H]12 | < 5.00 | > 200 µM | 4.16 | < 5.00 | < 5.00 | < 5.00 | > 2.9 | < 5.00
2 | C=C1[C@@H]([C@H](C)CC/C=C(/C)C(=O)O)CC[C@@]2(C)C3=C(C[C@@H]12)[C@@](C)(CC(=O)O)[C@H](C(C)(C)C(=O)O)CC3 | – | > 200 µM | 3.92 | – | – | – | > 1.7 | –
3 | C=C1[C@@H]([C@H](C)CC/C=C(/C)C(=O)O)CC[C@@]2(C)[C@@H]3CC[C@H]4C(C)(C)OC(=O)CC[C@]4(C)C3=C[C@@H]12 | < 5.00 | – | – | < 5.00 | < 5.00 | < 5.00 | – | < 5.00
4 | CC1=C([C@H](C)CC/C=C(/C)C(=O)O)CC[C@@]2(C)[C@@H]3CC[C@H]4C(C)(C)C(=O)CC[C@]4(C)C3=C[C@@H]12 | < 5.00 | 116 µM | 4.21 | < 5.00 | < 5.00 | < 5.00 | 1.9 | < 5.00
5 | CO[C@@]12CC[C@H]3C(C)(C)C(=O)CC[C@]3(C)C1=CC1=C(C=O)[C@@H]([C@H](C)CC/C=C(/C)C(=O)O)CC[C@]12C | – | > 200 µM | 3.93 | – | – | – | > 1.7 | –
6 | C=C1[C@@H]([C@H](C)CC/C=C(/C)C(=O)O)CC[C@@]2(C)[C@@H]3CC[C@@H](C(C)(C)O)[C@](C)(CCC(=O)O)C3=C[C@@H]12 | – | 143 µM | 4.23 | – | – | – | 2.4 | –
7 | C=C1[C@@H]([C@H](C)CC/C=C(/C)C(=O)O)CC[C@@]2(C)[C@@H]3CC[C@@H](C(C)(C)O)[C@](C)(CCC(=O)OC)C3=C[C@@H]12 | < 5.00 | 142 µM | 4.09 | < 5.00 | < 5.00 | < 5.00 | 1.8 | < 5.00
8 | C=C(C)[C@@H]1CC[C@@H]2C(=C[C@@]3(OC)C(=C)[C@@H]([C@H](C)CC/C=C(/C)C(=O)O)CC[C@@]23C)[C@@]1(C)CCC(=O)O | < 5.00 | 184 µM | 4.15 | < 5.00 | < 5.00 | < 5.00 | 2.6 | < 5.00
9 | C=C1[C@@H]([C@H](C)CC/C=C(/C)C(=O)O)CC[C@@]2(C)[C@@H]3CC[C@@H](C(=C)C)[C@](C)(CCC(=O)O)C3=C[C@@H]12 | < 5.00 | 203 µM | 4.05 | < 5.00 | < 5.00 | < 5.00 | 2.3 | < 5.00
10 | Cc1cn([C@H]2C[C@H](N=[N+]=[N-])[C@@H](CO)O2)c(=O)[nH]c1=O [ZIDOVUDINE] | – | 4690 µM | 7.70 | – | – | – | > 230000 | –
